Results published in ChEMBL document CHEMBL3596194, “Design, synthesis and biological evaluation of bivalent benzoxazolone and benzothiazolone ligands as potential anti-inflammatory/analgesic agents” (Bioorg Med Chem, 2015).
The source made the active and inactive calls. The rule behind the calls is not given here.

How the values were obtained:
BT-549 [1] = experiment: Cytotoxicity against human BT549 cells after 48 hrs by neutral red assay relative to control; format: cell-based; conditions: BT-549, 48 h
Method in brief: (§1)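 Cells grown in RPMI-1640 with 10% bovine calf serum and amikacin at 37°C, 5% CO₂. Seeded 25,000 cells/well, grown 24 h, then exposed to compounds diluted in serum-free medium for 48 h. Viability by Neutral Red uptake, % decrease versus vehicle control. IC50 from dose curves, triplicate means. Doxorubicin positive control.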

SK-OV-3 = experiment: Cytotoxicity against human SKOV3 cells up to 25 ug/ml after 48 hrs by neutral red assay relative to control; format: cell-based; conditions: sk-ov-3, 48 h
Method in brief: (§2)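 Cells grown in RPMI-1640 with 10% bovine calf serum and amikacin at 37 °C, 5% CO2. Seeded at 25,000 cells/well and grown 24 h, then exposed 48 h to samples diluted in serum-free medium. Viability by Neutral Red; % decrease vs vehicle; IC50 from dose curves. Triplicate runs, mean reported; doxorubicin as positive control.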

Vero = experiment: Cytotoxicity against African green monkey Vero cells up to 25 ug/ml after 48 hrs by neutral red assay relative to control; format: cell-based; conditions: chlorocebus sabaeus; method in brief: as §2
[2] = Antiinflammatory activity in human SW1353 cells assessed as inhibition of PMA-induced NF-kappaB activity incubated for 30 mins prior to PMA challenge measured after 8 hrs by luciferase reporter gene assay; format: cell-based
Method in brief: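 SW1353 cells in DMEM/F12 with 10% FBS, electroporated with NF-κB luciferase plasmid (160 V, one 70-ms pulse), plated at 1.25 × 10⁵ cells/well. After 24 h, graded compound concentrations added 30 min before PMA 70 ng/mL, then 8 h incubation. Luciferase read-out, % inhibition versus vehicle, IC50 from dose curves. Sp-1 reporter served as nonspecific control.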

KB = experiment: Cytotoxicity against human KB cells up to 25 ug/ml after 48 hrs by neutral red assay relative to control; format: cell-based; method in brief: as §2
SK-MEL [3] = experiment: Cytotoxicity against human SK-MEL cells after 48 hrs by neutral red assay relative to control; format: cell-based; method in brief: as §1
[4] = Cytotoxicity against pig LLC-PK11 cells up to 25 ug/ml after 48 hrs by neutral red assay relative to control; format: cell-based, Sus scrofa; conditions: llc-pk11, 48 h; method in brief: as §2
SK-MEL [5] = experiment: Cytotoxicity against human SK-MEL cells up to 25 ug/ml after 48 hrs by neutral red assay relative to control; format: cell-based; method in brief: as §2
BT-549 [6] = experiment: Cytotoxicity against human BT549 cells up to 25 ug/ml after 48 hrs by neutral red assay relative to control; format: cell-based; conditions: bt-549, 48 h; method in brief: as §2
SW1353 = experiment: Antiinflammatory activity in human SW1353 cells assessed as inhibition of PMA-induced NF-kappaB activity up to 25 ug/ml incubated for 30 mins prior to PMA challenge measured after 8 hrs by luciferase reporter gene assay; format: cell-based
Method in brief: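 SW1353 chondrosarcoma cells grown in DMEM/F12 with 10% FBS at 37 °C, 5% CO2. Cells electroporated with an NF-κB luciferase plasmid (50 μg/mL, 160 V, one 70-ms pulse) and plated at 1.25 × 10⁵ cells/well. After 24 h, compound was added 30 min before PMA (70 ng/mL), then 8 h incubation. Luciferase read-out as % inhibition vs vehicle; IC50 from dose curves. Sp-1 served as a counter-screen.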

| SMILES | IC50 (BT-549 [1]) [µM] | Activity (SK-OV-3) | Activity (Vero) | IC50 [2] [µM] | Activity (KB) | IC50 (SK-MEL [3]) [µM] | Activity [4] | Activity (SK-MEL [5]) | Activity (BT-549 [6]) | inhibition (SW1353) |
| --- | --- | --- | --- | --- | --- | --- | --- | --- | --- | --- |
| O=c1sc2ccccc2n1CCCCCCN1CCN(CCCn2c(=O)sc3ccccc32)CC1 | 25 | Non-toxic | Non-toxic | 2.4 | Non-toxic | 12 | Non-toxic |  |  |  |
| O=c1oc2ccccc2n1CCCCCCN1CCN(CCCCCn2c(=O)oc3ccccc32)CC1 | 22.5 | Non-toxic | Non-toxic | 1.4 | Non-toxic | 23 | Non-toxic |  |  |  |
| O=c1oc2ccccc2n1CCCCCCN1CCN(CCCCn2c(=O)oc3ccccc32)CC1 |  | Non-toxic | Non-toxic | 1.24 | Non-toxic |  | Non-toxic | Non-toxic | Non-toxic |  |
| O=c1oc2ccccc2n1CCCCCCN1CCN(CCCCCCn2c(=O)oc3ccccc32)CC1 | 18.5 | Non-toxic | Non-toxic |  | Non-toxic | 21.3 | Non-toxic |  |  | inactive |
| O=c1oc2ccccc2n1CCCCCCN1CCN(CCCn2c(=O)oc3ccccc32)CC1 |  | Non-toxic | Non-toxic |  | Non-toxic |  | Non-toxic | Non-toxic | Non-toxic | inactive |
| O=c1sc2ccccc2n1CCCCCCN1CCN(CCn2c(=O)sc3ccccc32)CC1 | 25 | Non-toxic | Non-toxic | 2.95 | Non-toxic | 25 | Non-toxic |  |  |  |
| O=c1sc2ccccc2n1CCCCCN1CCN(CCCn2c(=O)sc3ccccc32)CC1 | 14 | Non-toxic | Non-toxic | 1.46 | Non-toxic | 16.8 | Non-toxic |  |  |  |
| C=C1C(=O)O[C@@H]2[C@H]3O[C@]3(C)CC/C=C(\C)CC[C@@H]12 |  |  |  | 2.57 |  |  |  |  |  |  |
| O=c1oc2ccccc2n1CCCCCN1CCN(CCn2c(=O)oc3ccccc32)CC1 |  | Non-toxic | Non-toxic |  | Non-toxic |  | Non-toxic | Non-toxic | Non-toxic |  |
| O=c1oc2ccccc2n1CCCCCCN1CCN(CCn2c(=O)oc3ccccc32)CC1 |  | Non-toxic | Non-toxic | 3.07 | Non-toxic |  | Non-toxic | Non-toxic | Non-toxic |  |
| O=c1sc2ccccc2n1CCCCCN1CCN(CCCCn2c(=O)sc3ccccc32)CC1 | 22.1 | Non-toxic | Non-toxic | 1.18 | Non-toxic | 17.5 | Non-toxic |  |  |  |
| O=c1oc2ccccc2n1CCCCCN1CCN(CCCn2c(=O)oc3ccccc32)CC1 |  | Non-toxic | Non-toxic |  | Non-toxic |  | Non-toxic | Non-toxic | Non-toxic | inactive |
